# Calls of active or inactive are those of the source. The calls are words filed in the database; no cut-off is given here.
# What was measured:
# [1] = molecular target: Tumour suppressor p53/oncoprotein Mdm2 (Homo sapiens, UniProt Q00987); experiment: Inhibition of GST-tagged MDM2 (amino acids 17 to 111 residues)/p53 (unknown origin) interaction incubated for 15 mins by; assay type: protein assay
# [2] = Volume of distribution at steady state in NMRI mouse at 5 mg/kg, iv; assay type: ADME, organism-based; details: in vivo, read-out: Vdss
# In short: (§1)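 Non-tumor-bearing female NMRI nude mice were given a single dose by one of two routes. The iv arm received 5 mg/kg as a bolus in 25% HP-B-CD. The po arm received 50 mg/kg in 0.5% Natrosol (pH 7-8, NaOH titrated). Both used 10 ml/kg. Plasma levels were measured by LC/MS/MS, n=3 per dose group. Parameters came from non-compartmental analysis, with AUC0-24h by linear trapezoidal interpolation.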
# [3] = Oral bio availability in NMRI mouse at 50 mg/kg; assay type: ADME, organism-based; details: in vivo; in short: as §1
# [4] = test system: SJSA-1; experiment: Antiproliferative activity against human SJSA-1 cells expression wild type p53 incubated for 3 days by Alamar Blue dye based assay; assay type: functional, cell-based; details: SJSA-1, 72 h
# [5] = AUC (0 to 24 hrs) in NMRI mouse at 50 mg/kg, po; assay type: ADME, organism-based; parameters: time < 24 hr, route oral, dose 50 mg/kg; details: in vivo; in short: as §1
# [6] = Clearance in NMRI mouse at 5 mg/kg, iv; assay type: ADME, organism-based; details: in vivo; in short: as §1
# [7] = test system: SK-OV-3; experiment: Antiproliferative activity against human SK-OV-3 cells expression p53 mutant incubated for 3 days by Alamar Blue dye based assay; assay type: functional, cell-based; details: SK-OV-3, 72 h
# In short: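 p53-mutant SK-OV-3 cells were used in a growth/proliferation assay, with compounds tested up to 25 μM.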
# [8] = Cmax in NMRI mouse at 50 mg/kg, po; assay type: ADME, organism-based; parameters: route oral, dose 50 mg/kg; details: in vivo; in short: as §1
# [9] = molecular target: E3 ubiquitin-protein ligase Mdm2 (Mus musculus) (UniProt P23804); experiment: In-vivo inhibition of MDM2 in BomTac:NMRI-Foxn1^nu mouse xenografted with human SJSA-1 cells assessed as induction of cleaved CASPASE3 protein accumulation at 100 mg/kg, po administered as single dose and measured after 6 to 24 hrs by immunohistochemical analysis; assay type: functional, organism-based; details: time 6-24 hrs
# Chain of E3 ubiquitin-protein ligase Mdm2 (Mus musculus) (P23804 whole entry): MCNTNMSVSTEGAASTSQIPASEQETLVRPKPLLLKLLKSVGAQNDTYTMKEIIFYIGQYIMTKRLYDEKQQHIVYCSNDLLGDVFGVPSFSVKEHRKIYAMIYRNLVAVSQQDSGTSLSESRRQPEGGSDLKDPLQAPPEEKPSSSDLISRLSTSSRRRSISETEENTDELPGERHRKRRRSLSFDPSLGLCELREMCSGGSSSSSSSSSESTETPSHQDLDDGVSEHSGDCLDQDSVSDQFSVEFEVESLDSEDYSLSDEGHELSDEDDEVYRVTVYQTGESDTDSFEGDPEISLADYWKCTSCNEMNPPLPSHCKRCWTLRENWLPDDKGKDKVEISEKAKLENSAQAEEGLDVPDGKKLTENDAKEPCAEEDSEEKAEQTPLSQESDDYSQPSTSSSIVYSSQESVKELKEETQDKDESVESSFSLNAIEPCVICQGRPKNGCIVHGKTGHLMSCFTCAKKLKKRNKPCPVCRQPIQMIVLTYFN
# In short: (§2)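 SJSA-1 tumor-bearing NMRI nude mice received one oral dose of 100 mg/kg. Tumors were harvested at 6 h and 24 h. Sections were stained by immunohistochemistry for CDKN1a, TP53 and cleaved CASPASE3.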
# [10] = molecular target: E3 ubiquitin-protein ligase Mdm2 (Mus musculus) (UniProt P23804); experiment: In-vivo inhibition of MDM2 in BomTac:NMRI-Foxn1^nu mouse xenografted with human SJSA-1 cells assessed as induction of CDKN1a protein accumulation at 100 mg/kg, po administered as single dose and measured after 6 to 24 hrs by immunohistochemical analysis; assay type: functional, organism-based; details: time 6-24 hrs; in short: as §2
# [11] = molecular target: E3 ubiquitin-protein ligase Mdm2 (Mus musculus) (UniProt P23804); experiment: In-vivo inhibition of MDM2 in BomTac:NMRI-Foxn1^nu mouse xenografted with human SJSA-1 cells assessed as induction of MDM2 protein accumulation at 100 mg/kg, po administered as single dose and measured after 6 to 24 hrs by mesoscale assay; assay type: functional, organism-based; details: time 6-24 hrs
# In short: (§3)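 In NMRI nude mice with established subcutaneous SJSA-1 tumors, a single oral 100 mg/kg dose was compared with vehicle. Tumors collected at 6 h and 24 h post-dose were analysed for protein biomarkers by Meso-Scale assay.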
# [12] = molecular target: E3 ubiquitin-protein ligase Mdm2 (Mus musculus) (UniProt P23804); experiment: In-vivo inhibition of MDM2 in BomTac:NMRI-Foxn1^nu mouse xenografted with human SJSA-1 cells assessed as induction of MDM2 mRNA expression at 100 mg/kg, po administered as single dose and measured after 6 to 24 hrs by q-RT-PCR analysis; assay type: functional, organism-based; details: time 6-24 hrs, TDE = time-dependent effect
# In short: (§4)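 Established subcutaneous SJSA-1 xenografts in NMRI nude mice were dosed once orally at 100 mg/kg, or with vehicle. Tumors were harvested 6 h and 24 h after dosing. TP53 target-gene mRNA was quantified by q-RT-PCR.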
# [13] = molecular target: E3 ubiquitin-protein ligase Mdm2 (Mus musculus) (UniProt P23804); experiment: In-vivo inhibition of MDM2 in BomTac:NMRI-Foxn1^nu mouse xenografted with human SJSA-1 cells assessed as induction of CDKN1a mRNA expression at 100 mg/kg, po administered as single dose and measured after 6 to 24 hrs by q-RT-PCR analysis; assay type: functional, organism-based; details: time 6-24 hrs, TDE = time-dependent effect; in short: as §4
# [14] = molecular target: E3 ubiquitin-protein ligase Mdm2 (Mus musculus) (UniProt P23804); experiment: In-vivo inhibition of MDM2 in BomTac:NMRI-Foxn1^nu mouse xenografted with human SJSA-1 cells assessed as induction of TP53 protein accumulation at 100 mg/kg, po administered as single dose and measured after 6 to 24 hrs by mesoscale assay; assay type: functional, organism-based; details: time 6-24 hrs; in short: as §3
# [15] = molecular target: E3 ubiquitin-protein ligase Mdm2 (Mus musculus) (UniProt P23804); experiment: In-vivo inhibition of MDM2 in BomTac:NMRI-Foxn1^nu mouse xenografted with human SJSA-1 cells assessed as induction of BBC3 mRNA expression at 100 mg/kg, po administered as single dose and measured after 6 to 24 hrs by q-RT-PCR analysis; assay type: functional, organism-based; details: time 6-24 hrs, TDE = time-dependent effect; in short: as §4
# [16] = molecular target: E3 ubiquitin-protein ligase Mdm2 (Mus musculus) (UniProt P23804); experiment: In-vivo inhibition of MDM2 in BomTac:NMRI-Foxn1^nu mouse xenografted with human SJSA-1 cells assessed as induction of TP53 protein accumulation at 100 mg/kg, po administered as single dose and measured after 6 to 24 hrs by immunohistochemical analysis; assay type: functional, organism-based; details: time 6-24 hrs; in short: as §2
# [17] = test system: SJSA-1; experiment: Antitumor activity against human SJSA-1 cells xenografted in BomTac:NMRI-Foxn1^nu mouse assessed as induction of tumor regression at 25 mg/kg, po dosed daily for 13 days; assay type: functional, organism-based; details: time 13.0 day
# In short: (§5)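 NMRI nude mice bearing established subcutaneous SJSA-1 osteosarcoma tumors received oral treatment, with a vehicle control group. There were 8 animals per group. Median tumor volume and median body weight change (% of initial) were tracked.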
# [18] = molecular target: E3 ubiquitin-protein ligase Mdm2 (Mus musculus) (UniProt P23804); experiment: In-vivo inhibition of MDM2 in BomTac:NMRI-Foxn1^nu mouse xenografted with human SJSA-1 cells assessed as induction of cleaved caspse-3 protein accumulation at 100 mg/kg, po administered as single dose and measured after 6 to 24 hrs by mesoscale assay; assay type: functional, organism-based; details: time 6-24 hrs; in short: as §3
# [19] = test system: SJSA-1; experiment: Antitumor activity against human SJSA-1 cells xenografted in BomTac:NMRI-Foxn1^nu mouse assessed as induction of tumor regression at 100 mg/kg, po administered as single dose and measured up to 13 days; assay type: functional, organism-based; details: time day <=13; in short: as §5
# Chain of Tumour suppressor p53/oncoprotein Mdm2 (P04637 whole entry, the tested form may be a part): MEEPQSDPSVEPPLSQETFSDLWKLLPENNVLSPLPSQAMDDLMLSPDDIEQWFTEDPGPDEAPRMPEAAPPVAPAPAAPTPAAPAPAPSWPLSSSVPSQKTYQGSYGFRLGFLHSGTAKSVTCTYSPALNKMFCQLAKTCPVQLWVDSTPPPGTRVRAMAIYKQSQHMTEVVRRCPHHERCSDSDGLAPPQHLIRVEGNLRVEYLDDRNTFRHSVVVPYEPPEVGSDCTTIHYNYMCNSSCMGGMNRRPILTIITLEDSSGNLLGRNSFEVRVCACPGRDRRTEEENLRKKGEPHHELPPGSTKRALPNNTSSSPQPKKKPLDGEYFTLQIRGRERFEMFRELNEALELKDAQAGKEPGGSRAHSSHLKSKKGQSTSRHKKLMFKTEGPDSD
# Chain of Tumour suppressor p53/oncoprotein Mdm2 (Q00987 whole entry, the tested form may be a part): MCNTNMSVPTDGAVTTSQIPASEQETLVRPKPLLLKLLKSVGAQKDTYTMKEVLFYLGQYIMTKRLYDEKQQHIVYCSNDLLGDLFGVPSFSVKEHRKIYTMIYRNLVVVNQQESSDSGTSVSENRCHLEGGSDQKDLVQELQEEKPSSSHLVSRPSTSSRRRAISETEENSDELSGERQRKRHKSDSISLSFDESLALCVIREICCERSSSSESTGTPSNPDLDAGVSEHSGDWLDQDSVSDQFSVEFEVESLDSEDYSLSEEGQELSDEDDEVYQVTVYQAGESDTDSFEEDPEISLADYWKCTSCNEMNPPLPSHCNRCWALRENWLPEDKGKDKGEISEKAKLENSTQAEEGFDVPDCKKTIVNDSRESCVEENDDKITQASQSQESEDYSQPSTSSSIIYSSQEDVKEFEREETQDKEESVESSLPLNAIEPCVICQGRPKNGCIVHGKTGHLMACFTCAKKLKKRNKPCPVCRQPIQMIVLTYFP
smiles,measurement,setting,value
CCOc1cccc(CN2[C@@H](C)[C@@H](N)[C@H](c3cccc(Cl)c3F)[C@]23C(=O)Nc2cc(Cl)ccc23)c1,IC50,[1],34 nM
CCOc1cccc(CN2[C@@H](C)[C@@H](N)[C@H](c3cccc(Cl)c3F)[C@]23C(=O)Nc2cc(Cl)ccc23)c1 (racemic),IC50,[1],57 nM
O=C1Nc2cc(Cl)ccc2[C@]12N[C@@H](Cc1ccccc1)[C@@H]([N+](=O)[O-])[C@@H]2c1cccc(Cl)c1 (racemic),IC50,[1],15600 nM
O=C(O)CN1CC[C@H]2[C@@H]1[C@H](c1cccc(Cl)c1F)[C@]1(C(=O)Nc3cc(Cl)ccc31)N2CC1CC1 (racemic),IC50,[1],39 nM
CCOc1cccc(CN2[C@H]3C[C@H](c4ccc(C(=O)O)cc4)N[C@H]3[C@H](c3cccc(Cl)c3F)[C@]23C(=O)Nc2cc(Cl)ccc23)c1,Vd,[2],1 L/kg
same,bioavailability,[3],13%
same,IC50,[4],67 nM
same,AUC(0-t) at 24 h,[5],8 µM·h
same,clearance,[6],23.2 mL/min/kg
same,IC50,[7],> 25000 nM
same,Cmax,[8],3.4 µM
CC(C)CCN1[C@@H](C)[C@@H](N)[C@H](c2cccc(Cl)c2)[C@]12C(=O)Nc1cc(Cl)ccc12 (racemic),IC50,[1],1080 nM
NC(=O)CC[C@@H]1N[C@@]2(C(=O)Nc3cc(Cl)ccc32)[C@@H](c2cccc(Cl)c2)[C@@H]1[N+](=O)[O-] (racemic),IC50,[1],13500 nM
CSC[C@@H]1N[C@@]2(C(=O)Nc3cc(Cl)ccc32)[C@@H](c2cccc(Cl)c2)[C@@H]1[N+](=O)[O-] (racemic),IC50,[1],24600 nM
C[C@H]1[C@@H](NCc2ccc(C(=O)O)cc2)[C@H](c2cccc(Cl)c2F)[C@]2(C(=O)Nc3cc(Cl)ccc32)N1CC1CC1,IC50,[1],107 nM
C[C@H]1[C@@H](N)[C@H](c2cccc(Cl)c2F)[C@]2(C(=O)Nc3cc(Cl)ccc32)N1CC1CC1,IC50,[4],2980 nM
same,IC50,[7],> 25000 nM
same,IC50,[1],157 nM
C[C@@H]1N[C@@]2(C(=O)Nc3cc(Cl)ccc32)[C@@H](c2cccc(Cl)c2)[C@@H]1[N+](=O)[O-] (racemic),IC50,[1],40000 nM
O=C(O)c1ccc([C@H]2C[C@H]3[C@@H](N2)[C@H](c2cccc(Cl)c2F)[C@]2(C(=O)Nc4cc(Cl)ccc42)N3CC2CC2)cc1,Vd,[2],2.1 L/kg
same,IC50,[4],471 nM
same,inhibition,[9],Active
same,AUC(0-t) at 24 h,[5],264 µM·h
same,inhibition,[10],Active
same,inhibition,[11],Active
same,inhibition,[12],Tde
same,inhibition,[13],Tde
same,inhibition,[14],Active
same,inhibition,[15],Tde
same,inhibition,[16],Active
same,Activity,[17],Active
same,inhibition,[18],Active
same,clearance,[6],7.1 mL/min/kg
same,IC50,[7],> 25000 nM
same,Activity,[19],Active
same,Cmax,[8],21.3 µM
O=C(O)CN1CC[C@H]2[C@@H]1[C@H](c1cccc(Cl)c1)[C@]1(C(=O)Nc3cc(Cl)ccc31)N2CC1CC1 (racemic),IC50,[1],80 nM
O=C1Nc2cc(Cl)ccc2[C@]12N[C@@H](CO)[C@@H]([N+](=O)[O-])[C@@H]2c1cccc(Cl)c1 (racemic),IC50,[1],30700 nM
C[C@H]1[C@@H](NCC(=O)O)[C@H](c2cccc(Cl)c2F)[C@]2(C(=O)Nc3cc(Cl)ccc32)N1CC1CC1,IC50,[4],2880 nM
same,IC50,[7],> 25000 nM
same,IC50,[1],62 nM
CC(C)(C)CN1C[C@@H](N)[C@H](c2cccc(Cl)c2)[C@]12C(=O)Nc1cc(Cl)ccc12,IC50,[1],819 nM
CC(=O)N[C@@H]1[C@H](C)N(CC2CC2)[C@@]2(C(=O)Nc3cc(Cl)ccc32)[C@H]1c1cccc(Cl)c1F,IC50,[1],229 nM
